ChEMBL document CHEMBL1145129, “Design, synthesis, and anticancer properties of 4,4'-dihydroxybenzophenone-2,4-dinitrophenylhydrazone and analogues” (J Med Chem, 2003)
Converted amounts (≈) assume the structure as drawn.

What was measured:
[1] = In vitro cytotoxicity in KM 12 SM cell line; type: functional; details: Homo sapiens, KM12
Outline: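 Established lines kept in RPMI-1640 with 10% fetal calf serum and penicillin/streptomycin at 36 °C, 10% CO₂. Cells seeded at 2000–3000 cells/well, hydrazones added at several concentrations after 18 h, and exposed a further 36 h. Viable cells read by MTT absorbance at 570 nm; cytostasis (%) = (1 − A/B)×100 against untreated control.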

[2] = tested on: Melanoma tumor cell line; test: In vitro cytotoxicity in Human melanoma tumor cells; (5+/-4, >10); type: functional, cell-based
[3] = organism: Homo sapiens; test: In vitro cytotoxicity in Human lung tumor cells; (5+/-5, 6+/-5); type: functional
[4] = In vitro cytotoxicity in SN 12 PM6 cell line; type: functional, cell-based; details: Homo sapiens
Outline: (§1)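 Established tumor lines kept in RPMI-1640 with 10% fetal calf serum and penicillin/streptomycin at 36 °C, 10% CO₂. Seeded 2000–3000 cells/well; hydrazone-containing medium added after 18 h, then 36 h further culture. Viable cells read by MTT absorbance at 570 nm; cytostasis (%) = (1 − A_treated/A_control) × 100.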

[5] = tested on: breast cancer cells (Homo sapiens); test: In vitro cytotoxicity in estrogen receptor and progesterone receptor positive Human breast tumor cells; (2.5+/-0.9, 0.5+/-1)
[6] = In vitro cytotoxicity in FDCP-1 cell line; details: Mus musculus, FDC-P1
[7] = In vitro cytotoxicity in estrogen receptor and progesterone receptor negative Human breast tumor cells; (5+/-2, 0.2+/-0.3); type: functional, cell-based
[8] = In vitro cytotoxicity in estrogen receptor negative progesterone receptor positive Human breast tumor cells; (3+/-2, 0.4+/-0.1); type: functional, cell-based
[9] = tested on: Colon carcinoma cell; test: In vitro cytotoxicity in Human colon tumor cells; (>12+/-4, >12+/-5); type: functional, cell-based
[10] = tested on: MDA-MB-435; test: In vitro cytotoxicity in MDA-MB-435 cell line; type: functional, cell-based; details: Homo sapiens; outline: as §1
[11] = organism: Homo sapiens; test: In vitro cytotoxicity in Human ovary tumor cells; (3+/-3, 4.2+/-4); type: functional; details: Female gonad
[12] = In vitro cytotoxicity in estrogen receptor positive progesterone receptor negative Human breast tumor cells; (>5, 0.5); type: functional, cell-based
[13] = In vitro cytotoxicity in B 16 F10 cell line; details: Mus musculus, B16-F10

## O=[N+]([O-])c1ccc(NN=C(c2ccc(O)cc2)c2ccc(O)cc2)c([N+](=O)[O-])c1 [SIVIFENE]
[1]
  IC50: 5.4 µg/mL (≈ 13.7 µM)
[2]
  IC50: 7 µg/mL (≈ 17.8 µM)
[3]
  IC50: 4.9 µg/mL (≈ 12.4 µM)
[4]
  IC50: 4 µg/mL (≈ 10.1 µM)
[5]
  IC50: 3.5 µg/mL (≈ 8.88 µM)
[6]
  IC50: 9.1 µg/mL (≈ 23.1 µM)
[7]
  IC50: 12.6 µg/mL (≈ 32 µM)
[8]
  IC50: > 10 µg/mL
[9]
  IC50: 15.2 µg/mL (≈ 38.5 µM)
[10]
  IC50: 2.1 µg/mL (≈ 5.33 µM)
[11]
  IC50: 12.3 µg/mL (≈ 31.2 µM)
[12]
  IC50: > 10 µg/mL
[13]
  IC50: 1 µg/mL (≈ 2.54 µM)
